Key:
A549 = test: Cytotoxicity against human A549 cells assessed as inhibition of cell growth measured for 24 hrs by MTT assay; type: functional, cell-based; conditions: A549, 24 h
Summary of the method: (§1)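 Cells were kept at 37 °C with 5% CO2 in suitable medium with 10% FBS and 1% antibiotic-antimycotic, and passaged at 80-90% confluency using 0.25% trypsin/1 mM EDTA. They were seeded at 1×10^3–4×10^3 cells/well and attached overnight. Compounds came from 10 mM DMSO stocks diluted in medium and were applied for 24 h. MTT (0.5 mg/mL) was added for 4 h at 37 °C, formazan was dissolved in DMSO, and absorbance was read at 570 nm.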

B16-F10 = test: Cytotoxicity against mouse B16-F10 cells assessed as inhibition of cell growth measured for 24 hrs by MTT assay; type: functional, cell-based; conditions: B16-F10, 24 h; summary of the method: as §1
HCT-116 [1] = test: Cytotoxicity against human HCT-116 cells assessed as inhibition of cell growth measured for 24 hrs by MTT assay; type: functional, cell-based; conditions: HCT-116, 24 h; summary of the method: as §1
BT-474 = test: Cytotoxicity against human BT-474 cells assessed as inhibition of cell growth measured for 24 hrs by MTT assay; type: functional, cell-based; conditions: BT-474, 24 h; summary of the method: as §1
Tubulin (Homo sapiens) = Tubulin (Homo sapiens) (UniProt P68371+Q9H4B7+P0DPH7+P68366+Q13509+Q71U36+P04350+Q3ZCM7+P07437+P68363+Q9BQE3+Q6PEY2+Q13885+Q9BVA1+Q9BUF5); test: Inhibition of tubulin polymerization in human HCT-116 cells at 3 uM measured after 1 hr relative to control; type: cell-based
HCT-116 [2] = test: Induction of cell cycle arrest in human HCT-116 cells assessed as accumulation of cells at S phase at 0.55 uM measured after 24 hrs by PI staining based flow cytometry analysis relative to control (reference value: 5.55%)
HCT-116 [3] = test: Induction of morphological change in human HCT-116 cells assessed as change in cell shape incubated for 24 hrs by phase contrast microscopic analysis; type: functional, cell-based; conditions: dose 1.62-6.5 µM
Summary of the method: (§2)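 HCT-116 plated at 1 × 10^6 cells/mL in RPMI + 10% FBS and allowed to adhere 24 h at 37 °C, 5% CO2. […] After 24 h, morphology imaged by phase-contrast microscopy at 20X.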

HCT-116 [4] = test: Induction of apoptosis in human HCT-116 cells assessed as viable cells at 0.55 uM measured after 24 hrs by Annexin V-FITC/propidium iodide staining based flow cytometry (reference value: 99.71%); type: functional; conditions: read-out: Activity
HCT-116 [5] = test: Induction of apoptosis in human HCT-116 cells assessed as early apoptotic cells at 0.55 uM measured after 24 hrs by Annexin V-FITC/propidium iodide staining based flow cytometry (reference value: 0.28%); type: functional
HCT-116 [6] = test: Induction of morphological change in human HCT-116 cells assessed as cell detachment incubated for 24 hrs by phase contrast microscopic analysis; type: functional, cell-based; summary of the method: as §2
HCT-116 [7] = test: Induction of apoptosis in human HCT-116 cells assessed as necrotic cells at 0.55 uM measured after 24 hrs by Annexin V-FITC/propidium iodide staining based flow cytometry (reference value: 0.00%); type: functional
HCT-116 [8] = test: Induction of apoptosis in human HCT-116 cells assessed as late apoptotic cells at 0.55 uM measured after 24 hrs by Annexin V-FITC/propidium iodide staining based flow cytometry (reference value: 0.00%); type: functional
HCT-116 [9] = test: Induction of cell cycle arrest in human HCT-116 cells assessed as accumulation of cells at G0/G1 phase at 0.55 uM […] by PI staining based flow cytometry analysis relative to control (reference value: 70.34%); type: functional
HCT-116 [10] = test: Induction of cell cycle arrest in human HCT-116 cells assessed as accumulation of cells at G2/M phase at 0.55 uM measured after 24 hrs by PI staining based flow cytometry analysis relative to control (reference value: 15.61%)
HCT-116 [11] = test: Induction of apoptosis in human HCT-116 cells assessed as horseshoe shaped nuclei measured for 24 hrs by DAPI staining based microscopic analysis; type: functional, cell-based; conditions: dose 1.62-6.5 µM
Summary of the method: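 Then PBS wash, 4% paraformaldehyde fixation 30 min, 0.1% Triton X permeabilisation 15 min, 1 µM DAPI 15 min, PBS wash. Imaged by fluorescence microscopy (ex 350/em 460 nm), 20X.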

HCT-116 [12] = test: Induction of morphological change in human HCT-116 cells assessed as cell rounding incubated for 24 hrs by phase contrast microscopic analysis; type: functional, cell-based; conditions: dose 1.62-6.5 µM; summary of the method: as §2

SMILES | IC50 (A549) [µM] | IC50 (B16-F10) [µM] | IC50 (HCT-116 [1]) [µM] | IC50 (BT-474) [µM] | other results
COc1ccc(/C=C(/C(=O)OCc2cn(CC(=O)c3ccc(Br)cc3)nn2)c2ccc(OC)c(OC)c2)cc1OC | 42.9 | > 50 | 35.8 | > 50 | 
COc1ccc(/C=C(/C(=O)OCc2cn(CC(=O)c3ccc(Cl)cc3)nn2)c2ccc3c(c2)OCO3)cc1OC | 37.3 | 28.9 | > 50 | > 50 | 
CC(=O)O[C@H]1C(=O)[C@@]2(C)[C@H]([C@H](OC(=O)c3ccccc3)[C@]3(O)C[C@H](OC(=O)[C@H](O)[C@@H](NC(=O)c4ccccc4)c4ccccc4)C(C)=C1C3(C)C)[C@]1(OC(C)=O)CO[C@@H]1C[C@@H]2O |  |  |  |  | inhibition (Tubulin (Homo sapiens)): 49.5%
COc1ccc(/C=C(/C(=O)OCc2cn(Cc3ccc([N+](=O)[O-])cc3)nn2)c2ccc(OC)c(OC)c2)cc1OC | 36.8 | 17.5 | 35 | 28.4 | 
COc1ccc(/C=C(/C(=O)OCc2cn(Cc3ccccc3F)nn2)c2ccc(OC)c(OC)c2)cc1OC | 29.2 | 17.4 | 22.1 | 26.2 | 
COc1ccc(/C=C(/C(=O)OCc2cn(CC(=O)c3ccccc3)nn2)c2ccc(OC)c(OC)c2)cc1OC | 38.2 | 40.2 | 23.5 | 16.2 | 
COc1ccc(/C=C(/C(=O)OCc2cn(Cc3ccccc3[N+](=O)[O-])nn2)c2ccc(OC)c(OC)c2)cc1OC | 41 | 39.5 | 38.1 | 40.8 | 
COc1ccc(/C=C(/C(=O)OCc2cn(CC(=O)c3ccc(C)cc3)nn2)c2ccc(OC)c(OC)c2)cc1OC | 41.7 | > 50 | 33.4 | 40.7 | 
COc1ccc(/C=C(/C(=O)OCc2cn(CC(=O)c3ccc(Cl)c(Cl)c3)nn2)c2ccc(OC)c(OC)c2)cc1OC | 37 | 29.6 | 26.5 | 47.5 | 
COc1ccc(/C=C(/C(=O)OCc2cn(Cc3ccccc3)nn2)c2ccc(OC)c(OC)c2)cc1OC | 32.7 | 16.1 | 20.2 | 14.9 | 
COc1ccc(C(=O)Cn2cc(COC(=O)/C(=C/c3ccc(OC)c(OC)c3)c3ccc4c(c3)OCO4)nn2)cc1 | 31.3 | 37.7 | > 50 | > 50 | 
COc1ccc(/C=C(/C(=O)OCc2cn(Cc3ccc(F)cc3)nn2)c2ccc(OC)c(OC)c2)cc1OC | 28.9 | 2.37 | 21.6 | 17.1 | 
COc1ccc(/C=C(/C(=O)OCc2cn(Cc3cc(C)ccc3C)nn2)c2ccc(OC)c(OC)c2)cc1OC | > 50 | 40.8 | 49.9 | 20.1 | 
COc1ccc(/C=C(/C(=O)OCc2cn(Cc3ccc(Br)cc3)nn2)c2ccc(OC)c(OC)c2)cc1OC | 15.2 | 1.53 | 25.3 | 20.7 | 
COc1ccc(/C=C(/C(=O)OCc2cn(CC(=O)c3ccc(Cl)cc3)nn2)c2ccc(OC)c(OC)c2)cc1OC | 38.6 | > 50 | 31.9 | > 50 | 
COc1ccc(/C=C(/C(=O)OCc2cn(Cc3ccc(C)cc3)nn2)c2ccc(OC)c(OC)c2)cc1OC | 12.4 | 1.73 | 21.1 | 12.4 | 
COc1ccc(/C=C(/C(=O)OCc2cn(CC(=O)c3ccc(Cl)c(Cl)c3)nn2)c2ccc3c(c2)OCO3)cc1OC | 25.5 | 41.6 | > 50 | > 50 | 
COc1ccc(/C=C(/C(=O)OCc2cn(CC(=O)c3ccccc3)nn2)c2ccc3c(c2)OCO3)cc1OC | 30.8 | 30.9 | > 50 | > 50 | 
COc1cc2c(c(OC)c1OC)-c1ccc(OC)c(=O)cc1[C@@H](NC(C)=O)CC2 [COLCHICINE] | 0.89 |  | 0.55 | 12.5 | Activity (HCT-116 [2]): 6.61%; Activity (HCT-116 [3]): Dose-Dependent Effect; viability at 0.55 µM (HCT-116 [4]): 31.1%; Activity (HCT-116 [5]): 10.32%; Activity (HCT-116 [6]): Dose-Dependent Effect; Activity (HCT-116 [7]): 6.78%; Activity (HCT-116 [8]): 61.81%; Activity (HCT-116 [9]): 54.45%; Activity (HCT-116 [10]): 40.57%; Activity (HCT-116 [11]): Dose-Dependent Effect; Activity (HCT-116 [12]): Dose-Dependent Effect
COc1ccc(/C=C(/C(=O)OCc2cn(Cc3cccc(Cl)c3)nn2)c2ccc(OC)c(OC)c2)cc1OC | > 50 | 22.8 | 21.2 | > 50 | 
COc1ccc(C(=O)Cn2cc(COC(=O)/C(=C/c3ccc(OC)c(OC)c3)c3ccc(OC)c(OC)c3)nn2)cc1 | 41.9 | 14.1 | 18 | 47.5 | 

From ChEMBL document CHEMBL5252639, “Exploration of cytotoxic potential and tubulin polymerization inhibition activity of cis-stilbene-1,2,3-triazole congeners” (RSC Med Chem, 2023)
